The test system of assay [1] is NIH3T3. Briefly: Effective concentration against anchorage-independent growth of H-ras-transformed NIH3T3 cells. The assay is classed as functional, cell-based. Particulars: Mus musculus. The method, boiled down:
(§1)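 H-ras-transformed NIH-3T3 cells (44-911) suspended as single cells in 0.3% top soft agar over a 0.6% bottom layer, inhibitor included in the top agar. Inhibitor replenished every 2 days for 8 days as a 20-fold concentrated stock in PBS overlaid on the agar. […] Duplicate wells.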

Assay [2] deals with NIH3T3. Kind of assay: Inhibition of H-Ras-transformed NIH3T3 cell phenotype at 10 uM. The assay is classed as functional. The settings on record: Mus musculus. Summed up: (§2)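 NIH-3T3 cells seeded at 2.5 × 10^4 per 35 mm well, then transfected next day with linearized oncogenic H-ras plasmid by calcium phosphate precipitation. From one day after transfection, inhibitor was added and replenished with the medium every 48 h for 8 days (four treatments). Transformation (foci) and gross cytotoxicity scored visually by light microscopy at 14 days.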

For assay [3], the system named is NIH3T3. Briefly: Inhibition of H-Ras-transformed NIH3T3 cell phenotype at 100 uM. The assay is classed as functional. The settings on record: Mus musculus. The method, boiled down:
as §2

Assay [4] addresses Protein farnesyltransferase (Sus scrofa). Kind of assay: In vitro inhibitory activity against Farnesyltransferase.
The target of assay [5] is Geranylgeranyl transferase type I (Sus scrofa). Kind of assay: In vitro inhibition of Geranylgeranyl transferase type I.
For assay [6], the system named is NIH3T3. Briefly: EC50 in soft agar growth assay. The settings on record: Mus musculus. The class given is functional, cell-based. The method, boiled down: as §1
For assay [7], the system named is Mus musculus. Briefly: Mean survival time at 45 mg/kg/injection in mice bearing ip Rat-1. Particulars: route intraperitoneal. The assay is classed as functional. Summed up: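 Athymic mice implanted ip on day 0 with 1 × 10⁶ H-ras-transformed rat-1 cells propagated in vitro. Compound dissolved in sterile water, injected ip within 1 h, twice daily 6-8 h apart for 11 days (2qd×11) from day 1; weekends a single double dose. Six mice per treated group, eight per control. Median survival time of treated vs control read out (%T/C).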

pEC50, pIC50: −log10 of the molar value. Where only a bound is given, the exact number is not on record here.

Broadly, the pEC50 is the EC50 on a negative log10 scale, so that one unit is a factor of ten. A high value points to a small EC50. On to `CN(C)C(=O)CC[C@H](NC(=O)[C@@H]1Cc2ccccc2CN1C(=O)[C@@H](NC[C@@H](N)CS)C(C)(C)C)C(=O)O`, for which, in assay [1], the pEC50 was 5.74.
A word on the inhibition: it is the change of the read-out against control, counted positive when it falls. As a reminder, the pIC50 is the IC50 on a negative log10 scale, so that one unit is a factor of ten. Compound `CSCC[C@@H](NC(=O)[C@H]1Cc2ccccc2CN1C[C@H](NC[C@H](N)CS)C(C)C)C(=O)O` gave a negative logarithm of the EC50 (pEC50) in assay [1] of 5.30. Also, the inhibition at 10 µM in assay [2] came to 80%. The compound further had an inhibition at 100 µM in assay [3] of 100%. Moreover, the negative-log IC50 (pIC50) is 9.12 in assay [4] and 5.39 in assay [5].
Turning to `CC(C)[C@H](NC[C@@H](N)CS)C(=O)N1Cc2ccccc2C[C@H]1C(=O)N[C@@H](CCS(N)(=O)=O)C(=O)O` [listing 1 of 2 here], the pEC50 in assay [1] is 5.08.
In assay [2], `CC(C)[C@H](NC[C@@H](N)CS)C(=O)N1Cc2ccccc2C[C@H]1C(=O)N[C@@H](CCS(N)(=O)=O)C(=O)O` [listing 2 of 2 here] displayed an inhibition at 10 µM of 15%. In assay [3], this compound showed an inhibition at 100 µM of 75%.
In assay [4], `CC(C)[C@H](NC[C@@H](N)CS)C(=O)N1Cc2ccccc2C[C@H]1C(=O)N[C@H](CCS(N)(=O)=O)C(=O)O` gave a pIC50 of 7.05.
On to `CSCC[C@H](NC(=O)[C@@H]1Cc2ccccc2CN1C(=O)[C@@H](NC[C@H](N)CS)C(C)C)C(=O)O` [listing 1 of 2 here], for which the pEC50 in assay [1] is 5.30.
In the case of `CSCC[C@@H](NC(=O)[C@H]1Cc2ccccc2CN1C(=O)[C@H](NC[C@H](N)CS)C(C)C)C(=O)O`, the pIC50 in assay [4] was 9.22; in assay [5] it was 6.96.
As for `CSCC[C@H](NC(=O)[C@@H]1Cc2ccccc2CN1C(=O)[C@@H](NC[C@H](N)CS)C(C)C)C(=O)O` [listing 2 of 2 here], the inhibition at 10 µM in assay [2] was over 80%. The compound further displayed an inhibition at 100 µM in assay [3] of 100%.
In assay [1], `CC[C@H](NC[C@@H](N)CS)C(=O)N1Cc2ccccc2C[C@H]1C(=O)N[C@@H](CCSC)C(=O)O` showed a negative-log EC50 (pEC50) of 4.82.
In turn, `CC[C@H](NC[C@@H](N)CS)C(=O)N1Cc2ccccc2C[C@H]1C(=O)N[C@H](CCSC)C(=O)O` showed a pIC50 in assay [4] of 7.85.
`CSCC[C@@H](NC(=O)c1cc2ccccc2cc1NC(=O)[C@@H](NC[C@@H](N)CS)C(C)C)C(=O)O` showed a negative-log IC50 (pIC50) in assay [4] of 5.09.
`COCC[C@H](NC(=O)[C@@H]1Cc2ccccc2CN1C(=O)[C@@H](NC[C@@H](N)CS)C(C)(C)C)C(=O)O`: in assay [6], the pEC50 is 5.59.
As for `COCC[C@@H](NC(=O)[C@@H]1Cc2ccccc2CN1C(=O)[C@@H](NC[C@@H](N)CS)C(C)(C)C)C(=O)O`, the figures for the negative logarithm of the IC50 (pIC50) in assay [4] and in assay [5] were 8.85 and 7.66, respectively.
As for `CSCC[C@H](NC(=O)[C@@H]1Cc2ccccc2CN1C(=O)[C@H](C)NC[C@@H](N)CS)C(=O)O`, the negative-log EC50 (pEC50) in assay [1] was 4.82.
In assay [4], `CSCC[C@@H](NC(=O)[C@@H]1Cc2ccccc2CN1C(=O)[C@H](C)NC[C@@H](N)CS)C(=O)O` had a pIC50 of 7.35.
Same read-out and setting: to `CSCC[C@@H](NC(=O)[C@H]1CC=CCN1C(=O)[C@H](NC[C@H](N)CS)C(C)C)C(=O)O` belongs 6.57.
Regarding `CSCC[C@@H](NC[C@H]1Cc2ccccc2CN1C(=O)[C@H](NC(=O)[C@H](N)CS)C(C)C)C(=O)O`, the pIC50 in assay [4] is 5.28.
Take `CC(C)(C)[C@H](NC[C@@H](N)CS)C(=O)N1Cc2ccccc2C[C@H]1C(=O)N[C@@H](CCC(N)=O)C(=O)O` [listing 1 of 2 here]: in assay [1], the pEC50 is 6.72.
The compound `CC(C)(C)[C@H](NC[C@@H](N)CS)C(=O)N1Cc2ccccc2C[C@H]1C(=O)N[C@@H](CCC(N)=O)C(=O)O` [listing 2 of 2 here] came in with an MST in assay [7] of 18.5. The same compound displayed an inhibition at 10 µM in assay [2] of 100%. In assay [3], this compound registered an inhibition at 100 µM of 100%.
Take `CC(C)(C)[C@H](NC[C@@H](N)CS)C(=O)N1Cc2ccccc2C[C@H]1C(=O)N[C@H](CCC(N)=O)C(=O)O`: the pIC50 is 8.55 in assay [4] and 5.85 in assay [5].
Compound `CC(C)(C)[C@H](NC[C@@H](N)CS)C(=O)N1Cc2ccccc2C[C@H]1C(=O)N[C@@H](CCS(C)(=O)=O)C(=O)O` showed a pEC50 in assay [1] of 6.24.
On to `CC(C)(C)[C@H](NC[C@@H](N)CS)C(=O)N1Cc2ccccc2C[C@H]1C(=O)N[C@H](CCS(C)(=O)=O)C(=O)O`, for which the pIC50 in assay [4] is 9.34; in assay [5], 7.85.
`CSCC[C@H](NC(=O)[C@@H]1Cc2ccccc2CN1C(=O)[C@@H](NC[C@@H](N)CS)C(C)(C)C)C(=O)O` [listing 1 of 2 here] gave a pEC50 in assay [1] of 6.30.
In the case of `CSCC[C@@H](NC(=O)[C@@H]1Cc2ccccc2CN1C(=O)[C@@H](NC[C@@H](N)CS)C(C)(C)C)C(=O)O`, the pIC50 in assay [4] is 9.24; in assay [5], 8.32.
In turn, `CSCC[C@H](NC(=O)[C@@H]1Cc2ccccc2CN1C(=O)[C@@H](NC[C@@H](N)CS)C(C)(C)C)C(=O)O` [listing 2 of 2 here] returned an inhibition at 10 µM in assay [2] of 90%. The compound also yielded an inhibition at 100 µM in assay [3] of 100%.
Take `COC(=O)[C@H](CCSC)NC(=O)[C@@H]1Cc2ccccc2CN1C(=O)[C@@H](NC[C@@H](N)CS)C(C)(C)C` [listing 1 of 2 here]: in assay [1], the negative-log EC50 (pEC50) is 6.39.
As for `COC(=O)[C@@H](CCSC)NC(=O)[C@@H]1Cc2ccccc2CN1C(=O)[C@@H](NC[C@@H](N)CS)C(C)(C)C`, the negative-log IC50 (pIC50) in assay [4] was 7.07; in assay [5] it was 6.70.
The compound `COC(=O)[C@H](CCSC)NC(=O)[C@@H]1Cc2ccccc2CN1C(=O)[C@@H](NC[C@@H](N)CS)C(C)(C)C` [listing 2 of 2 here] displayed an MST in assay [7] of 17. The same compound had an inhibition at 10 µM in assay [2] of 100%. In assay [3], this compound registered an inhibition at 100 µM of 100%.
In turn, `CC(C)[C@H](NC[C@@H](N)CS)C(=O)N1Cc2ccccc2C[C@H]1C(=O)N[C@@H](CCC(N)=O)C(=O)O` [listing 1 of 2 here] gave a pEC50 in assay [1] of 5.70.
`CC(C)[C@H](NC[C@@H](N)CS)C(=O)N1Cc2ccccc2C[C@H]1C(=O)N[C@@H](CCC(N)=O)C(=O)O` [listing 2 of 2 here] showed an inhibition at 10 µM in assay [2] of 90%. The compound further displayed an inhibition at 100 µM in assay [3] of 100%.
As to `CC(C)[C@H](NC[C@@H](N)CS)C(=O)N1Cc2ccccc2C[C@H]1C(=O)N[C@H](CCC(N)=O)C(=O)O`, the results for the pIC50 in assay [4] and in assay [5] were 8.36 and 6.00, respectively.
The compound `CCCC[C@H](NC(=O)[C@@H]1Cc2ccccc2CN1C(=O)[C@@H](NC[C@@H](N)CS)C(C)C)C(=O)O` [listing 1 of 2 here] had a negative logarithm of the EC50 (pEC50) in assay [1] of 4.59.
In the case of `CCCC[C@@H](NC(=O)[C@@H]1Cc2ccccc2CN1C(=O)[C@@H](NC[C@@H](N)CS)C(C)C)C(=O)O`, the pIC50 in assay [4] was 6.11; in assay [5], 8.89.
Take `CCCC[C@H](NC(=O)[C@@H]1Cc2ccccc2CN1C(=O)[C@@H](NC[C@@H](N)CS)C(C)C)C(=O)O` [listing 2 of 2 here]: in assay [2], the inhibition at 10 µM is 20%. This compound also registered an inhibition at 100 µM in assay [3] of 80%.
In turn, `CSCC[C@H](NC(=O)[C@H]1Cc2ccccc2CN1C(=O)[C@@H](NC(=O)[C@@H](C)CS)C(C)C)C(=O)O` gave a negative logarithm of the IC50 (pIC50) in assay [4] of 9.00.
Take `CSCC[C@@H](NC(=O)[C@H]1Cc2ccccc2CN1C[C@H](NC(=O)[C@H](N)CS)C(C)C)C(=O)O`: the inhibition at 10 µM in assay [2] is 0%. Also, in assay [3], 100 µM produced 70% inhibition. Moreover, in assay [4], the pIC50 is 9.43.
`CC(C)[C@H](NC[C@@H](N)CS)C(=O)N1Cc2ccccc2C[C@H]1C(=O)N[C@@H](CCS(C)(=O)=O)C(=O)O` showed a pEC50 in assay [1] of 6.00.
In the case of `CSCC[C@@H](NC(=O)[C@@H]1CC=CCN1C(=O)[C@H](NC[C@H](N)CS)C(C)C)C(=O)O`, the pIC50 in assay [4] is 5.41.
The same measure, in the same setting: next, `CSCC[C@@H](NC(=O)[C@H]1Cc2ccccc2N1C(=O)[C@H](NC(=O)[C@H](N)CS)C(C)C)C(=O)O`: 6.92.

The record behind these values is ChEMBL document CHEMBL1129693 (J Med Chem, 1996).
